pIC50, pKi: −log10 of the molar value.
Legend:
[1] = Inhibition of Trypanosoma brucei rhodesiense trypanothione reductase
Summary of the method: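 Automated photometric TR assay adapted to 384-well format. The rate of TNB formation was followed continuously at 412 nm for 15 min at room temperature.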

[2] = system: Trypanosoma brucei rhodesiense; experiment: Inhibition of Trypanosoma brucei rhodesiense trypanothione reductase at 25 uM
[3] = system: Trypanosoma brucei rhodesiense; experiment: Trypanocidal activity against Trypanosoma brucei rhodesiense; assay type: functional, organism-based
HT-29 = experiment: Cytotoxicity against human HT29 cells; assay type: functional, cell-based
[4] = target: T1, Glutathione reductase, mitochondrial (Homo sapiens, UniProt P00390); experiment: Inhibition of human glutathione reductase
T1 sequence (P00390 whole entry): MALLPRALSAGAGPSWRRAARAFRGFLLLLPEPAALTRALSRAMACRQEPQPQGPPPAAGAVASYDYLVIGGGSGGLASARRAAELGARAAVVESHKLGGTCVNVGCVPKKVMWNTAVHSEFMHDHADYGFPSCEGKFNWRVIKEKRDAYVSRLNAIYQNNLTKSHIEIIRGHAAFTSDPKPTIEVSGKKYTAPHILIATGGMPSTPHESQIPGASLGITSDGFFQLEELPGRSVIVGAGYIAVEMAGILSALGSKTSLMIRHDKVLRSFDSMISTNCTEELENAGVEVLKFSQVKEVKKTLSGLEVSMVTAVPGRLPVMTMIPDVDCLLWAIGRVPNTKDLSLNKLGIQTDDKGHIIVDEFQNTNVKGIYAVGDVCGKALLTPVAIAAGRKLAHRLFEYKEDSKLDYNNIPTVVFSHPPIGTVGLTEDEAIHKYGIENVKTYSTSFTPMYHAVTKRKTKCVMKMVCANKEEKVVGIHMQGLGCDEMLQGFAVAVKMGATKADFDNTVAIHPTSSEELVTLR
Summary of the method: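 GR assay adapted from the TR screening protocol, using higher enzyme and G[S]₂ levels because of the higher K_m. The rate of TNB formation was recorded continuously at 412 nm over 15 min at room temperature.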

Row | Structure (SMILES) | pIC50 [1] | also measured
1 | CCCCn1c(=N)n(CC(O)c2ccc(Br)cc2)c2ccccc21 (stereo unspecified) | < 4.00 | inhibition [2]: 42%
2 | CN1CCCC(n2c(=N)n(CCOc3ccccc3)c3ccccc32)C1 (stereo unspecified) | < 4.00 | 
3 | C=CCn1c(=N)n(CCN(CC)CC)c2ccccc21 | < 4.00 | inhibition [2]: 31%
4 | CC(C)(C)C(O)Cn1c(=N)n(CCN2CCCCC2)c2ccccc21 (stereo unspecified) | < 4.00 | inhibition [2]: 66%
5 | c1ccc(OCCNc2ccccc2NCCN2CCCCC2)cc1 | < 4.00 | 
6 | CCn1c(=N)n(CCOCCOCCn2c(=N)n(CC)c3ccccc32)c2ccccc21 | < 4.00 | 
7 | CC(=O)/N=c1/n(CCOc2ccccc2)c2ccccc2n1CCN1CCCCC1 | < 4.00 | 
8 | C=CCn1c(=N)n(CC(O)c2ccc(OCC)cc2)c2ccccc21 (stereo unspecified) | < 4.00 | inhibition [2]: 6%
9 | N=c1n(Cc2ccccc2)c2ccccc2n1CC(O)c1ccc(Cl)cc1 (stereo unspecified) | < 4.00 | inhibition [2]: 32%
10 | N=c1n(CCN2CCOCC2)c2ccccc2n1CC(O)COc1ccccc1 (stereo unspecified) | < 4.00 | 
11 | Cc1ccc(OCC(O)Cn2c(=N)n(CCN3CCOCC3)c3ccccc32)cc1 (stereo unspecified) | < 4.00 | 
12 | Cc1ccc(C(O)Cn2c(=N)n(CCCN(C)C)c3ccccc32)cc1 (stereo unspecified) | 4.46 | 
13 | CCN(CC)CCn1c(=N)n(CCN(CC)CC)c2ccccc21 | 4.23 | 

Compounds with a higher pIC50 [1], results first:

Row | pIC50 [1] | Structure (SMILES) | also measured
14 | 5.00 | CCN(CC)CCn1c(=N)n(CC(=O)c2ccc(Cl)c(Cl)c2)c2ccccc21 | 
15 | 4.62 | COc1ccc(C(O)Cn2c(=N)n(CCN3CCCCC3)c3ccccc32)cc1 (stereo unspecified) | inhibition [2]: 85%
16 | 5.40 | N=c1n(CCOc2ccccc2)c2ccccc2n1CCN1CCCCC1 | 
17 | 5.05 | Cc1ccc(OCC(O)Cn2c(=N)n(CCN3CCCCC3)c3ccccc32)cc1 (stereo unspecified) | 
18 | 5.15 | N=c1n(CCCOc2ccccc2)c2ccccc2n1CCN1CCCCC1 | 
19 | 5.30 | N=c1n(CCN2CCCCC2)c2ccccc2n1CC(O)COc1ccccc1 (stereo unspecified) | 
20 | 5.10 | N=c1n(CCCCCOc2ccccc2)c2ccccc2n1CCN1CCCCC1 | 
21 | 4.54 | Cc1ccc(C(O)Cn2c(=N)n(CCN(C)C)c3ccccc32)cc1 (stereo unspecified) | 
22 | 4.72 | CCN(CC)CCn1c(=N)n(CC(O)c2ccc(C)cc2)c2ccccc21 (stereo unspecified) | 
23 | 4.60 | CCN(CC)CCn1c(=N)n(CC(=O)c2ccc(-c3ccccc3)cc2)c2ccccc21 | 
24 | 5.40 | N=c1n(CCOCCOCCn2c(=N)n(Cc3ccccc3)c3ccccc32)c2ccccc2n1Cc1ccccc1 | pKi [1]: 5.72; pIC50 [3]: 5.89; pIC50 (HT-29): 3.84; pIC50 [4]: < 4.00
25 | 5.05 | CCN(CC)CCn1c(=N)n(CC(O)c2ccc(Cl)c(Cl)c2)c2ccccc21 (stereo unspecified) | 
26 | 5.00 | CN(C)CCn1c(=N)n(CC(O)c2ccc(Cl)c(Cl)c2)c2ccccc21 (stereo unspecified) | inhibition [2]: 92%; pKi [1]: 5.27; pIC50 [3]: 6.22; pIC50 (HT-29): 4.34; pIC50 [4]: < 4.00
27 | 5.15 | CCN(CC)CCn1c(=N)n(CC(=O)c2ccc(C)cc2)c2ccccc21 | inhibition [2]: 91%
28 | 4.80 | Cc1ccc(C(O)Cn2c(=N)n(CCN3CCCCC3)c3ccccc32)cc1 (stereo unspecified) | 
29 | 5.10 | CCN(CC)CCn1c(=N)n(CCOc2ccccc2)c2ccccc21 | 
30 | 5.30 | N=c1n(CCN2CCCCC2)c2ccccc2n1CC(O)COc1ccc(Cl)cc1Cl (stereo unspecified) | 
31 | 5.40 | N=c1n(CCN2CCCCC2)c2ccccc2n1CC(O)c1ccc(Cl)c(Cl)c1 (stereo unspecified) | pKi [1]: 5.44; pIC50 [3]: 6.70; pIC50 (HT-29): 5.05; pIC50 [4]: < 4.00

Reference: ChEMBL document CHEMBL1139083, “Discovery of 2-iminobenzimidazoles as a new class of trypanothione reductase inhibitor by high-throughput screening” (Bioorg Med Chem Lett, 2007)
